Screening data deposited in PubChem by Sanford-Burnham Center for Chemical Genomics.
Diaphorase inh = inhibits diaphorase or chemically oxidizes, flagging diaphorase assay artifacts; diaphorase resazurin-to-resorufin fluorescence, NADH, 16 min; bacterial (C. kluyveri) enzyme, not human; inhibition, % at 20 µM; 190,000 tested, 0.69% active;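 active = primary screen inhibition at 20 µM above a set limit, cut at about 50% in these data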;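 also: plate controls were DMSO with full reaction for no effect and wells lacking NADH for full effect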
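Test system: Clostridium kluyveri diaphorase enzyme / Quantity: diaphorase at 0.14 U/mL in enzyme working solution / Incubation: 16-min room-temperature incubation before reading / Benchmarks: NADH-free wells as positive control, DMSO-only neutral wells / Signal: resorufin fluorescence 544/590 nm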
G6PDH counter = counter-screen for G6PDH assay hits: L. mesenteroides G6PDH inhibition. inhibition, % at 5 µM. Purified L. mesenteroides G6PDH, diaphorase/resazurin coupled fluorescence, 45 min. 200,000 tested, 0.12% active; in the data active = inhibition above about 50%
PfG6PD inh = PfG6PD (Plasmodium falciparum) enzyme inhibition; PfGluPho enzyme, NADPH resazurin-diaphorase fluorescence; inhibition, % at 20 µM; 350,000 tested, 0.78% active; AID 504690;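 active = inhibition reaching at least a set limit at 20 µM in the primary screen, cut at about 59% in these data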;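 also: 0% = DMSO wells with substrate and 100% = DMSO wells lacking glucose-6-phosphate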
HKDC1 inh = HKDC1 (human) hexokinase inhibition; inhibition, % at 20 µM; 340,000 tested, 0.16% active; recombinant HKDC1, G6PDH/diaphorase resazurin coupled fluorescence; AID 493160;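 active = inhibition above about 35% when tested at 20 µM, limit read from the data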;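 also: plate controls were DMSO wells with enzyme for no effect and DMSO wells lacking enzyme for full effect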
Target sequence (Q2TB90 whole entry, looked up): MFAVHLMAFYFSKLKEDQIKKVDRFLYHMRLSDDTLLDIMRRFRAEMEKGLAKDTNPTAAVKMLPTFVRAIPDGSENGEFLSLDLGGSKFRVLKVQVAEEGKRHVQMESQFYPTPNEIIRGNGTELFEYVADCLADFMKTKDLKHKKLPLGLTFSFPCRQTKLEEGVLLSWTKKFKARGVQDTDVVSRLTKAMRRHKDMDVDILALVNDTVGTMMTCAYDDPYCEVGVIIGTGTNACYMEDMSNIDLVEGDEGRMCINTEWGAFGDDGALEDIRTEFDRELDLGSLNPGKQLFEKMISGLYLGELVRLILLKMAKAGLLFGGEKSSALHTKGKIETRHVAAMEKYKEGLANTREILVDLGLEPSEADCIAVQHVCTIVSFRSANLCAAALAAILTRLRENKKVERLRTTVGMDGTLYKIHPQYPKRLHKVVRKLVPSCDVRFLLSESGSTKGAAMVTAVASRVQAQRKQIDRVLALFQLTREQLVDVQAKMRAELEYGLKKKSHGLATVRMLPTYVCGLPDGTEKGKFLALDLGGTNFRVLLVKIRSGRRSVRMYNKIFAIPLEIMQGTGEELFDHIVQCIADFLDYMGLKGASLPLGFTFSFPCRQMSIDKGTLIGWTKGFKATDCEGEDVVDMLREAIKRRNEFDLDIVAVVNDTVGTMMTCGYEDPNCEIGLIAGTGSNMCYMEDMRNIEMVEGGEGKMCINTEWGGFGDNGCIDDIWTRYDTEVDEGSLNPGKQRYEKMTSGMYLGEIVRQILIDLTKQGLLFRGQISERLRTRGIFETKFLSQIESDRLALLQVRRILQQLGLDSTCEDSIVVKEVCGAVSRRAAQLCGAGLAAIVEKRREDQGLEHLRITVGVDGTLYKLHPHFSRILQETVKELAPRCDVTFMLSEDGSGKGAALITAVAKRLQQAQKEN
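Test system: HK5 enzyme. Quantity: 5 µg/mL HK5 final. Reagent: glucose and ATP substrates. Schedule: 90 min reaction incubation at room temperature, dark. Technique: resazurin-to-resorufin fluorescence via G6PDH and diaphorase coupling, 525/613 nm. Control set: DMSO wells with and without enzyme mix.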
Diaph act CS = counter-screen for diaphorase-based assays: diaphorase activators and chemical reducers; Diaphorase/resazurin coupled assay, resorufin fluorescence, 16 min; active compounds read high; 1 = vehicle wells, 0 = NADH-free wells; activation factor at 20 µM; 190,000 tested, 0.005% active;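 active = diaphorase activity raised at least twofold by the compound at 20 µM; inactive = activation factor below 2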
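Measured by – red resorufin fluorescence at 544/590 nm excitation/emission · Test system – Clostridium kluyveri diaphorase, purified enzyme · Incubation – reaction time 16 min, room temperature · Buffer or medium – 50 mM HEPES pH 7.4 with 4.542 mM MgCl2, 0.005% Tween 20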
PfGluPho conf = confirmation of Plasmodium falciparum G6PD inhibitors. inhibition, % at 20 µM. shares compounds with PfG6PD inh. AID 504753. 2,400 tested, 34% active. recombinant PfGluPho, NADPH-diaphorase-resazurin fluorescence;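 active = inhibition of at least 50% at 20 µM in any single replicate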;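 also: 0% = DMSO with substrate and 100% = DMSO lacking glucose-6-phosphate substrate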
Diaph ctr 10uM = counter-screen for P. falciparum G6PD inhibitors: diaphorase inhibitors, oxidizers | shares compounds with PfG6PD inh | diaphorase-coupled resazurin reduction, fluorescence, NADPH 10 uM | inhibition, % at 20 µM | 820 tested, 39% active | AID 504862;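 active = average inhibition reaching 50% or more with the compound at 20 µM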;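 also: resorufin red fluorescence formed as diaphorase reduces resazurin using NADPH; 0% = DMSO with enzyme and 100% = DMSO without enzyme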
Diaphorase 30uM = diaphorase inhibition or oxidation at 30 uM NADPH. 820 tested, 29% active. Diaphorase/resazurin coupled assay, resorufin fluorescence. shares compounds with PfG6PD inh. AID 504863. inhibition, % at 20 µM;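 active = inhibition averaging 50% or more, tested at 20 µM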;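 also: 0% = DMSO with enzyme and 100% = DMSO wells lacking diaphorase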
* hit, by the source's call; . = no result shown. Most compounds without a hit are left out; they make up all but 1.2% or so of the library.

SMILES | Diaphorase inh | G6PDH counter | PfG6PD inh | HKDC1 inh | Diaph act CS | PfGluPho conf | others
COC(=O)CN(c1ccc(C)c(Cl)c1)S(C)(=O)=O | 14 | 38 | 6 | 3 | 0.9 | .
CCc1ccc(NC(=O)c2c(Cl)nc(C)c(Cl)c2C)cc1 | 13 | -4 | 84* | -8 | 0.9 | 47
COc1ccc(C)cc1Nc1nc(-c2c[nH]c3ccccc23)cs1 | 18 | -26 | 60* | -4 | 0.8 | -8
CCn1c(=O)n(CC)c2cc(N3CCCC3)c(NC(=O)c3ccc(F)cc3)cc21 | . | . | 78* | 3 | . | 41
COc1cc(OC)c(OC)cc1CN1CCC(O)CC1 | . | . | -6 | -6 | . | .
Cc1ccccc1OCC(=O)NCC(=O)OCC(=O)c1ccc([N+](=O)[O-])cc1 | . | . | 70* | -1 | . | 52* | Diaph ctr 10uM=-7;Diaphorase 30uM=-22
Cn1ncc(Br)c1C(=O)N/N=C/c1cccc(OC2CSC2)c1 | 5 | 19 | 115* | 14 | 0.9 | 91* | Diaph ctr 10uM=91*;Diaphorase 30uM=81*
CCOC(=O)Cc1csc(NC(=O)CCCC(=O)O)n1 | . | . | 3 | -5 | . | .
O=C(O)c1ccccc1NS(=O)(=O)c1cccc(-n2sc3ccccc3c2=O)c1 | . | . | 110* | 15 | . | 105* | Diaph ctr 10uM=-12;Diaphorase 30uM=-24
CC(=O)c1c(C)[nH]c(C2=NNC(=NC(C)(C)C)SC2)c1C | -2 | 13 | 8 | -15 | 1 | .
Cc1csc(NC(=O)c2cccc(S(=O)(=O)N3CCN(C)CC3)c2)n1 | 0 | 6 | 7 | -9 | 1 | .
COc1cc(Cl)c(C)cc1NC(=O)CCN1C(=O)NC(C)(C)C1=O | . | . | 23 | -3 | . | .
CNCc1ccccc1Sc1ccc(O)c(O)c1 | 63* | 50* | 98* | 11 | 0.4 | 95* | Diaph ctr 10uM=72*;Diaphorase 30uM=61*
Cc1ccc(/C=C/C(=O)NCc2cccs2)c(C)c1 | 23 | 14 | 88* | 2 | 0.8 | 29
Cc1nc2oc3c(NCc4ccccn4)ncnc3c2c2c1COC(C)(C)C2 | 10 | -24 | 23 | 22 | 0.9 | .
Cc1ccc(-c2ccc(/C=N/NC(N)=S)o2)cc1 | . | . | 62* | -6 | . | 16
N#CC1=C(N)Oc2c(O)cc3ccccc3c2C1c1ccsc1 (stereo unspecified) | 12 | -17 | 92* | -2 | 0.9 | 69* | Diaph ctr 10uM=64*;Diaphorase 30uM=50
CC(=O)Nc1ccc(S(=O)(=O)NNc2cccc(C)c2)cc1 | . | . | 76* | -2 | . | 45* | Diaph ctr 10uM=-10;Diaphorase 30uM=4
COC(=O)c1ccc(-n2c(C)cc(C(=O)CCl)c2C)cc1 | -3 | 2 | -4 | 26 | 1 | .
Cc1ccc(N2CCN(C(=S)c3ccc(-c4ccccc4[N+](=O)[O-])o3)CC2)cc1 | . | . | 60* | 11 | . | 29
COc1ccccc1CNc1ccc(N2CCCCC2)cc1 | 65* | -14 | 66* | -9 | 0.3 | 33
Cc1ccc(S(=O)(=O)N2CCN=C2SCc2ccccc2)cc1 | 12 | 6 | 69* | 4 | 0.9 | 24
COc1ccc(S(=O)(=O)N2CCSCC2)cc1C(N)=O | . | . | -3 | 4 | . | .
COc1cc(C2Nc3ccc4ncccc4c3C3=C2C(=O)CCC3)cc(OC)c1O (stereo unspecified) | 44 | 50* | 69* | 15 | 0.6 | 29
CCCc1nc2oc(C(=O)OCC)c(N)c2c2c1COC(C)(C)C2 | 12 | 2 | 7 | 10 | 0.9 | .
O=C(NC1CCCC1)c1cc2c(ccc3ccccc32)o1 | 16 | 6 | 72* | 0 | 0.8 | 20
COc1ccc(-c2cc3nc(-c4ccccc4)cc(N4CCCC(O)C4)n3n2)cc1 (stereo unspecified) | 26 | 17 | 25 | 6 | 0.7 | .
